Experimental data reported in article PMC7182240 (The Pediatric Infectious Disease Journal, 2020).
“Also recorded” adds a separate entry of the source. *1 amine or outer side, *2 acyl side, *3 side chain or, on linkers, in order; H or OH if unused. Where a SMILES comes first, the peptide text is derived from it. Bridges are numbered along the chain shown (N, C = ends). [ ]: non-standard residue; d: D form. The star is where a group is joined. pTerphenylCO(4''-OnC5H11) = CCCCCOc1ccc(-c2ccc(-c3ccc(C(=O)*)cc3)cc2)cc1; Orn(4R-OH,5R-OH) = O=C([C@H](C[C@@H](O)[C@@H](O)N[*:3])N[*:1])[*:2]; hTyr(3S-OH,4S-OH) = N[C@H](C(=O)O)[C@H](O)[C@@H](O)c1ccc(O)cc1; Pro(3S-OH,4S-Me) = C[C@H]1CN[C@H](C(=O)O)[C@H]1O; Hyp = O=C(O)[C@@H]1C[C@@H](O)CN1

Legend:
[1] = system: invasive candidiasis, including candidemia (Candida species); experiment: Global response, relapse and microbiologic outcome in invasive candidiasis; type: in vivo, human
In short: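 Modified intent-to-treat patients (≥1 dose, microbiologically confirmed Candida infection) received IV drug: 3 mg/kg loading dose on day 1, then 1.5 mg/kg daily for ≤35 days. An optional switch to oral fluconazole (6–12 mg/kg/d, max 800 mg/d) was allowed after ≥10 days IV, to ≤49 days total. Global response was assessed at end of IV therapy, end of treatment, and week 2 and 6 follow-up. Relapse and new infection were also assessed. Analysis was descriptive.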

Safety and tolerability = type: in vivo, human
In short: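 Safety population: all 19 patients aged 1 month to <2 years, with confirmed or high-risk invasive candidiasis, who received IV drug (3 mg/kg day 1, then 1.5 mg/kg daily, ≤1.1 mg/min, ≤35 days). Optional oral fluconazole was allowed after ≥10 days (confirmed cases) or ≥5 days (high-risk), to ≤49 days total. Treatment-emergent adverse events and all-cause mortality were recorded throughout the study and summarized descriptively.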

invasive candidiasis = settings: cited from earlier work
[2] = PS80 plasma concentration in infants; type: in vivo, human; settings: infants receiving anidulafungin formulated with PS80
[3] = safety population n = 19, all causalities, AEs up to 30 days after last dose

In the case of `CCCCCOc1ccc(-c2ccc(-c3ccc(C(=O)N[C@H]4C[C@@H](O)[C@@H](O)NC(=O)[C@@H]5[C@@H](O)[C@@H](C)CN5C(=O)[C@H]([C@@H](C)O)NC(=O)[C@H]([C@H](O)[C@@H](O)c5ccc(O)cc5)NC(=O)[C@@H]5C[C@@H](O)CN5C(=O)[C@H]([C@@H](C)O)NC4=O)cc3)cc2)cc1` [anidulafungin] ({pTerphenylCO(4''-OnC5H11)}-[Orn(4R-OH,5R-OH)]T[Hyp][hTyr(3S-OH,4S-OH)]T[Pro(3S-OH,4S-Me)]; lactam 1-C), the “Global response success rate at EOIVT” value ([1]; 11 of 16 patients, MITT, 1 month to <2 years) is reported as 68.8%, the “Patients achieving negative blood cultures” value ([1]; 15 of 16) is reported as 93.8% and the Resistance to anidulafungin ([1]; Candida species) is reported as “No resistance to anidulafungin was observed”. The “Median time to first negative blood culture” value ([1]; MITT population) was 3 days, the “Relapse or new infection” value ([1]; week 2 and week 6 follow-up visits) was “No patients relapsed or experienced new infection” and the “Patients with treatment-related TEAEs” value (Safety and tolerability; 3 of 19 patients) was 15.8%. The “Patients with severe TEAEs” value (Safety and tolerability; 7 of 19 patients) was 36.8%, the “Patients with TEAEs of any causality” value (Safety and tolerability; 17 of 19 patients, safety population) was 89.5% and the Treatment-related deaths (Safety and tolerability; safety population n = 19) was “no treatment-related deaths occurred; also recorded: No deaths were considered related to anidulafungin”. The “Incidence of TEAE: Device-related infection” value (Safety and tolerability; [3]) was 1 (5.3) n (%), the “Incidence of TEAE: Lower respiratory tract infection” value (Safety and tolerability; [3]) was 1 (5.3) n (%) and the “Incidence of TEAE: Upper respiratory tract infection” value (Safety and tolerability; [3]) was 1 (5.3) n (%). For the same molecule, the “Global response of success at EOIVT in adults” value (invasive candidiasis) was 75.6%.
In the case of polysorbate 80 [PS80], the “Hepatotoxicity or PS80 accumulation” value [2] is reported as “No hepatotoxicity or PS80 accumulation was detected”.
For `OC(Cn1cncn1)(Cn1cncn1)c1ccc(F)cc1F` [fluconazole], the “TEAEs related to fluconazole” value (Safety and tolerability; 6 patients switched to oral fluconazole 6-12 mg/kg/d) was “No patients experienced TEAEs related to fluconazole”.
